Data reported in ChEMBL document CHEMBL5696442, “Discovery of type II inhibitors of TGFβ-activated kinase 1 (TAK1) and mitogen-activated protein kinase kinase kinase kinase 2 (MAP4K2)” (J Med Chem, 2015).
Active and inactive are the calls of the source. The calls are words filed in the database; no cut-off is given here.

Legend:
[1] = target: Dual specificity mitogen-activated protein kinase kinase 1 (Homo sapiens) (UniProt Q02750); assay: Inhibition of MAP2K1 Lys2 labeling site harbouring DVKPSNILVNSR in human A-375 cells at 5 uM by KiNativ Profiling analysis relative to control; assay type: cell-based
[2] = target: Tyrosine-protein kinase Fer (Homo sapiens, UniProt P16591); assay: Inhibition of FER K1 labeling site in human Huh-7 cells at 1 uM by KiNativ Profiling analysis relative to control; assay type: cell-based
[3] = target: Casein kinase I isoform alpha-like (Homo sapiens) (UniProt Q8N752); assay: Inhibition of CSNK1A1L (unknown origin) at 10 uM by Ambit Kinomescan binding assay
[4] = target: T1, Mitogen-activated protein kinase kinase kinase 3 (Homo sapiens) (UniProt Q99759); assay: Inhibition of MAP3K3 Lys2 labeling site in human A-375 cells at 0.05 uM by KiNativ Profiling analysis relative to control; assay type: cell-based
T1 sequence (whole entry): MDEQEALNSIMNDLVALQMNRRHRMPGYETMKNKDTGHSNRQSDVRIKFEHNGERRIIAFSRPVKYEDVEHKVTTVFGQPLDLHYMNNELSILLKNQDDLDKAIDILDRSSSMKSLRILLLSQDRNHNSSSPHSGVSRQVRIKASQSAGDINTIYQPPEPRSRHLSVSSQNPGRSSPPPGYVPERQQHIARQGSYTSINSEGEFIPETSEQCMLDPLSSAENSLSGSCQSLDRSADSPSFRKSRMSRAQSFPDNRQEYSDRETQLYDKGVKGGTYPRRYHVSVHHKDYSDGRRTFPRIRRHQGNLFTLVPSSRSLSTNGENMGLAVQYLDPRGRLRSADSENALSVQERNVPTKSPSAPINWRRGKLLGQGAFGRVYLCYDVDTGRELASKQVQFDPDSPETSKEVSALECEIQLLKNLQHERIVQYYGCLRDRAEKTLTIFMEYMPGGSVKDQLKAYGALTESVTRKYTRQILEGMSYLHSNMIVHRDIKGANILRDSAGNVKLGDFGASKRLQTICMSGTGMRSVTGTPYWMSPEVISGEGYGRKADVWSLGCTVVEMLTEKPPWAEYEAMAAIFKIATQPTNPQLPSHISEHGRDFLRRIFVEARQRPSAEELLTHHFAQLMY

[5] = target: Mitogen-activated protein kinase 7 (Homo sapiens) (UniProt Q13164); assay: Inhibition of Erk5 Lys2 labeling site in human A-375 cells at 0.05 uM by KiNativ Profiling analysis relative to control; assay type: cell-based
[6] = target: Cytoplasmic tyrosine-protein kinase BMX (Homo sapiens) (UniProt P51813); assay: Inhibition of BMX (unknown origin) at 10 uM by Ambit Kinomescan binding assay relative to control
[7] = target: Mitogen-activated protein kinase kinase kinase 20 (Homo sapiens, UniProt Q9NYL2); assay: Inhibition of ZAK K1 labeling site in human Huh-7 cells at 1 uM by KiNativ Profiling analysis relative to control; assay type: cell-based
[8] = target: STE20-like serine/threonine-protein kinase (Homo sapiens) (UniProt Q9H2G2); assay: Inhibition of SLK K1 labeling site in human Huh-7 cells at 1 uM by KiNativ Profiling analysis relative to control; assay type: cell-based
[9] = test system: Mast/stem cell growth factor receptor Kit (Homo sapiens), P10721 [V559D]; assay: Inhibition of KIT V559D mutant (unknown origin) at 10 uM by Ambit Kinomescan binding assay relative to control
[10] = target: Tyrosine-protein kinase CSK (Homo sapiens, UniProt P41240); assay: Inhibition of CSK ACT labeling site harbouring VSDFGLTKEASSTQDTGKLPVK in human Huh-7 cells at 1 uM by KiNativ Profiling analysis relative to control; assay type: cell-based
[11] = target: Rho-associated protein kinase 2 (Homo sapiens) (UniProt O75116); assay: Inhibition of ROCK2 Lys2 labeling site in human A-375 cells at 0.5 uM by KiNativ Profiling analysis relative to control; assay type: cell-based
How it was run: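 Live A375 melanoma cells treated with compound at 5 or 0.5 μM, then lysed. Lysate kinases were labeled with a lysine-reactive ATP or ADP-biotin probe. Inhibition was read as protection of labeling sites from the probe.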

[12] = target: Serine/threonine-protein kinase WNK2 (Homo sapiens) (UniProt Q9Y3S1); assay: Inhibition of Wnk2 Lys2 labeling site in human Huh-7 cells at 1 uM by KiNativ Profiling analysis relative to control; assay type: cell-based
[13] = target: Ribosomal protein S6 kinase alpha-3 (Homo sapiens) (UniProt P51812); assay: Inhibition of RSK2 domain2 Protein Kinase Domain labeling site in human Huh-7 cell lysate at 1 uM by KiNativ Profiling analysis relative to control; assay type: subcellular
[14] = target: T2, Phosphatidylinositol 5-phosphate 4-kinase type-2 gamma (Homo sapiens) (UniProt Q8TBX8); assay: Inhibition of PIP4K2C ATP labeling site harbouring TLVIKEVSSEDIADMHSNLSNYHQYIVK in human Huh-7 cells at 1 uM by KiNativ Profiling analysis relative to control; assay type: cell-based
T2 sequence (whole entry): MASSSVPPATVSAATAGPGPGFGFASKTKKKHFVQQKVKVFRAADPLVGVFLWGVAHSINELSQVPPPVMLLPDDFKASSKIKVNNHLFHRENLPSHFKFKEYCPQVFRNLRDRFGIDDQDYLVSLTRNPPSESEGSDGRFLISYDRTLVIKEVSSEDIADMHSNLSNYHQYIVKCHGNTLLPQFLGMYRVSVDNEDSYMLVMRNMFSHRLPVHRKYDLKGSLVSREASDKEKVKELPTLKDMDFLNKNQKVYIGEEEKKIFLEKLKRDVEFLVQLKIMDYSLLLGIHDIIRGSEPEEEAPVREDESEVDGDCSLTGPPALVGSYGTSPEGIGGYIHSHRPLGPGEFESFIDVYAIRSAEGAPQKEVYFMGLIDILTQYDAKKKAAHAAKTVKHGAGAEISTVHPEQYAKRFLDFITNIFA

[15] = target: Serine/threonine-protein kinase Nek4 (Homo sapiens) (UniProt P51957); assay: Inhibition of NEK4 Lys2 labeling site in human A-375 cells at 5 uM by KiNativ Profiling analysis relative to control; assay type: cell-based
[16] = target: SRSF protein kinase 2 (Homo sapiens) (UniProt P78362); assay: Inhibition of SRPK2 (unknown origin) at 1 uM by Ambit Kinomescan binding assay relative to control
[17] = target: Muscle, skeletal receptor tyrosine-protein kinase (Homo sapiens) (UniProt O15146); assay: Inhibition of MUSK (unknown origin) at 1 uM by Ambit Kinomescan binding assay relative to control; values are per cent of control
[18] = target: Vascular endothelial growth factor receptor 2 (Homo sapiens) (UniProt P35968); assay: Inhibition of VEGFR2 (unknown origin) at 1 uM by Ambit Kinomescan binding assay relative to control
[19] = target: G protein-coupled receptor kinase 4 (Homo sapiens) (UniProt P32298); assay: Inhibition of GRK4 (unknown origin) at 1 uM by Ambit Kinomescan binding assay relative to control; values are per cent of control
[20] = target: SRSF protein kinase 1 (Homo sapiens) (UniProt Q96SB4); assay: Inhibition of SRPK1 (unknown origin) at 1 uM by Ambit Kinomescan binding assay relative to control

Sequence of Mitogen-activated protein kinase 7 (Homo sapiens) (Q13164 2-816 limits assumed): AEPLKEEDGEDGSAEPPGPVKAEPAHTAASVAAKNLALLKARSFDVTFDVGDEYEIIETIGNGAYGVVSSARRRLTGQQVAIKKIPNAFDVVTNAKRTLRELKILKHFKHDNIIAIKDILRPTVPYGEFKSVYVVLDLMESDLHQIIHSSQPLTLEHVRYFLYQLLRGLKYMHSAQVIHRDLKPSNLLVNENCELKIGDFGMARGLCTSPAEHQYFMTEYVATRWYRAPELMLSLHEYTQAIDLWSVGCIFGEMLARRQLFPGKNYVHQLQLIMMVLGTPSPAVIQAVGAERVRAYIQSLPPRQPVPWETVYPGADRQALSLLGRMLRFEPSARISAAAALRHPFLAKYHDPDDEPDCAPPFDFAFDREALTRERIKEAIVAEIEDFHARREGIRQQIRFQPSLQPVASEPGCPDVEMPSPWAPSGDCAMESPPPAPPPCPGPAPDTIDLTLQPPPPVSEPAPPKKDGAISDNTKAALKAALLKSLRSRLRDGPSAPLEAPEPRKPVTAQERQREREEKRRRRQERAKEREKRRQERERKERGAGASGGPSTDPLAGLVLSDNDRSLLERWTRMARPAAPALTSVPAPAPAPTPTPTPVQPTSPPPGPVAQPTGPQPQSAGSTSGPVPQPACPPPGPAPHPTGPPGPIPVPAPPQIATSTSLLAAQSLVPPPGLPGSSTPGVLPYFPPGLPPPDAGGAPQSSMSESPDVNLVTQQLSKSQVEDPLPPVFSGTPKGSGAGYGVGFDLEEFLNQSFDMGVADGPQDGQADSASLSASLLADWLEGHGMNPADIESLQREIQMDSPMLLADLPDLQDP
Sequence of Muscle, skeletal receptor tyrosine-protein kinase (Homo sapiens) (O15146 whole entry): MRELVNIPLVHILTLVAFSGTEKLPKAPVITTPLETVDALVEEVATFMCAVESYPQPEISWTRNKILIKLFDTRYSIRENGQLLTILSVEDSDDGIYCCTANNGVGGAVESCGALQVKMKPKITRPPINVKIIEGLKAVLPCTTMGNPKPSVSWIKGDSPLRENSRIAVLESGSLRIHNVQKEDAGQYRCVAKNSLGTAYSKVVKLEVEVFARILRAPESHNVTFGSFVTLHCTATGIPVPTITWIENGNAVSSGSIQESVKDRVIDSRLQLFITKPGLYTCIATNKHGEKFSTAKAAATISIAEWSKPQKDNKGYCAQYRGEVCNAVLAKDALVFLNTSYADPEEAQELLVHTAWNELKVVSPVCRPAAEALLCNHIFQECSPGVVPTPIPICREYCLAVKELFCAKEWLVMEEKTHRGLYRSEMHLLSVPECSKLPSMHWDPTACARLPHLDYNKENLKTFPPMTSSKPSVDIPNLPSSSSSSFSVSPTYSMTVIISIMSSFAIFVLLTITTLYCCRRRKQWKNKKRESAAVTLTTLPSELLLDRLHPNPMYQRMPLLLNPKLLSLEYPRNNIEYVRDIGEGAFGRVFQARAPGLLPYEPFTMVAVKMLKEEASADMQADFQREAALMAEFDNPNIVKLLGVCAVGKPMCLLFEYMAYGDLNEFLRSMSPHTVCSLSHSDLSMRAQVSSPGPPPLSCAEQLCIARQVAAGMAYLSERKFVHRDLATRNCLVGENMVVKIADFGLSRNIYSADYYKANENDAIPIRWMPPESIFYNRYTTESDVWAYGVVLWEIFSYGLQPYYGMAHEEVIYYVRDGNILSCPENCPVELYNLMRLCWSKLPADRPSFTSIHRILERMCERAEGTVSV
Sequence of Mast/stem cell growth factor receptor Kit (Homo sapiens), P10721 [V559D] (P10721 whole entry V559D): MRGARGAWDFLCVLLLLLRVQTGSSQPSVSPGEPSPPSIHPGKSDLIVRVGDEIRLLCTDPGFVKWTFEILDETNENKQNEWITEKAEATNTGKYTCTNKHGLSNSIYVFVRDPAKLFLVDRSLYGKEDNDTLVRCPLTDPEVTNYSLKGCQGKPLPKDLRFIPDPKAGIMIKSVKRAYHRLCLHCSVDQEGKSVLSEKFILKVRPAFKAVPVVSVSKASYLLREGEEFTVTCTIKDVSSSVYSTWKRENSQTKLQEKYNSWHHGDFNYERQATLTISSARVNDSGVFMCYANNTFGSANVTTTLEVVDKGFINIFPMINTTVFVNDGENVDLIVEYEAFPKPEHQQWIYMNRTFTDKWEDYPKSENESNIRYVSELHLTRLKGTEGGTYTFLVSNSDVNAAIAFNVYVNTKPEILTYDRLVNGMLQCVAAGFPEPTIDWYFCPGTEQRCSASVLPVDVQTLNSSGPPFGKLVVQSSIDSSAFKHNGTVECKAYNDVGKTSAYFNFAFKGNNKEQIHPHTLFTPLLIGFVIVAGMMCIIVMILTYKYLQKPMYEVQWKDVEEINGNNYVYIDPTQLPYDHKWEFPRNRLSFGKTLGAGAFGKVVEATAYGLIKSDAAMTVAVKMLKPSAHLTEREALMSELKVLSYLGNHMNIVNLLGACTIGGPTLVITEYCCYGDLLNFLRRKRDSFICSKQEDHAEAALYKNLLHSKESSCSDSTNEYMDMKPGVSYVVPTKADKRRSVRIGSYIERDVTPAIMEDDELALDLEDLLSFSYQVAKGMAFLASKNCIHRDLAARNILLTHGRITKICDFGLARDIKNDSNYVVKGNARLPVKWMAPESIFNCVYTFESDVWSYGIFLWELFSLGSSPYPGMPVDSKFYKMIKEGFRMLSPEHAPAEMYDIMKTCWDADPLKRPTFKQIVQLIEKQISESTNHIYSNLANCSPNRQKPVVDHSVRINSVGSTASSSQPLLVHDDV
Sequence of Rho-associated protein kinase 2 (Homo sapiens) (O75116 whole entry, looked up): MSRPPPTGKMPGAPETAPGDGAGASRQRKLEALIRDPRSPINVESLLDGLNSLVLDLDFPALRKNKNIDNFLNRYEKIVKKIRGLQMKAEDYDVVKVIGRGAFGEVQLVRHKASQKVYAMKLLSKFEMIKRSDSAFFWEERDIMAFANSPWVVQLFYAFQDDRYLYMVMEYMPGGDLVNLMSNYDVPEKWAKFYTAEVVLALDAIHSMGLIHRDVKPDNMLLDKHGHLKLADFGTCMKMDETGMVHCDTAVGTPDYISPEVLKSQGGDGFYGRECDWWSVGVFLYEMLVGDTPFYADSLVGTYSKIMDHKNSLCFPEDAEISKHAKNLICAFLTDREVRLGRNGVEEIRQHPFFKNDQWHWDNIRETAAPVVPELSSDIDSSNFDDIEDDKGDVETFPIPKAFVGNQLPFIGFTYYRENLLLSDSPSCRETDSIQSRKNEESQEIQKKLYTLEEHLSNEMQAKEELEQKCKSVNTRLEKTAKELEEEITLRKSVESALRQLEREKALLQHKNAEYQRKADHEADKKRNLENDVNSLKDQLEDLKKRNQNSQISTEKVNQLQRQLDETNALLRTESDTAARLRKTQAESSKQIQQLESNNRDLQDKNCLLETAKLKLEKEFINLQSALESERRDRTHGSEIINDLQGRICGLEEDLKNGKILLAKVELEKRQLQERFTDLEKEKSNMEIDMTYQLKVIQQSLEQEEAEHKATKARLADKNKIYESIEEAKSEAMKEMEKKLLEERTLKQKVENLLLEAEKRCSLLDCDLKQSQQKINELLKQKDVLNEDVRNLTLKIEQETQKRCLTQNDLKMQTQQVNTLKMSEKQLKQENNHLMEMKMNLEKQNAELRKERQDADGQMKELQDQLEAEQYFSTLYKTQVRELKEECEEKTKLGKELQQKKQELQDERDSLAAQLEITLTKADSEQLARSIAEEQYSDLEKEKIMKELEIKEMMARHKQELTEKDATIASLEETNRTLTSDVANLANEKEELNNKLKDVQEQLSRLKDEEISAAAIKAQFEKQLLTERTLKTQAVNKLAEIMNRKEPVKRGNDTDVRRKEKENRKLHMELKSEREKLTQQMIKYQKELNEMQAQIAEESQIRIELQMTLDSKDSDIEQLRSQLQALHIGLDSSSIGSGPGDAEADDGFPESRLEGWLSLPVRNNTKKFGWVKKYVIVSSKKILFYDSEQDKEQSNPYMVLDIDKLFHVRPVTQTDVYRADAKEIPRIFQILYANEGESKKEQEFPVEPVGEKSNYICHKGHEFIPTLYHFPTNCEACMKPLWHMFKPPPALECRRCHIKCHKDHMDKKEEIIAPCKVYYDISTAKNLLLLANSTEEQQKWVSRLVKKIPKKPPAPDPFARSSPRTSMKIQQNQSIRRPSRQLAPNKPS
Sequence of SRSF protein kinase 2 (Homo sapiens) (P78362 whole entry, looked up): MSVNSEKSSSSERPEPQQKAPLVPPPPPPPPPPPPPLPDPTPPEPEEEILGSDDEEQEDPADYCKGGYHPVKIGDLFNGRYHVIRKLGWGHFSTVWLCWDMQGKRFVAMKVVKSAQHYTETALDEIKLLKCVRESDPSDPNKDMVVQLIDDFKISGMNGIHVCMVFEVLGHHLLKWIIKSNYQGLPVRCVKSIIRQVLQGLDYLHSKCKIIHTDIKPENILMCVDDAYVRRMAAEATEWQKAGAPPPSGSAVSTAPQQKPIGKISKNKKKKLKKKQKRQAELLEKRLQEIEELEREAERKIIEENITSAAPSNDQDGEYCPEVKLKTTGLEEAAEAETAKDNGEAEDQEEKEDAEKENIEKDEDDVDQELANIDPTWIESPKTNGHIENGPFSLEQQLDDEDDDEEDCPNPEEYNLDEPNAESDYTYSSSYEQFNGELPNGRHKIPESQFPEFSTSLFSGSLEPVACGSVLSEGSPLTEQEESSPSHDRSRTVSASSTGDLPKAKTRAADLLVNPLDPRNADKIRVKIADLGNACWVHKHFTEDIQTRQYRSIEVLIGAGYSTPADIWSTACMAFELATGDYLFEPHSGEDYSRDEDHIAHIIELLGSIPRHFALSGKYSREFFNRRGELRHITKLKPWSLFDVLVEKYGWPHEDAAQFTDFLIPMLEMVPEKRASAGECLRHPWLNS
Sequence of Casein kinase I isoform alpha-like (Homo sapiens) (Q8N752 whole entry, canonical isoform): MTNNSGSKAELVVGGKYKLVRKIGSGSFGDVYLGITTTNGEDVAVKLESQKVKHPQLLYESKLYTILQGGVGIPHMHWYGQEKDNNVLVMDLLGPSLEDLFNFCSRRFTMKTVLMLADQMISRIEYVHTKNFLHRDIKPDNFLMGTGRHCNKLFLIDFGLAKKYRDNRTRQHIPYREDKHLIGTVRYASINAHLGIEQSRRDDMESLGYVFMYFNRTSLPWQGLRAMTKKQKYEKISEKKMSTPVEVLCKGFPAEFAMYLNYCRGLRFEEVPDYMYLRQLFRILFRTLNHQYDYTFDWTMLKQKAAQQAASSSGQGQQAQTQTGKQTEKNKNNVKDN

Q: What does the source list for `CCN1CCN(Cc2ccc(NC(=O)c3ccc(C)c(Oc4ccnc5[nH]ccc45)c3)cc2C(F)(F)F)CC1`?
A: inhibition [1]: -10%; inhibition [2]: 52.4%; inhibition [3]: inactive; inhibition [4]: 7.6%; inhibition [5]: 5.3%; inhibition [6]: 2.4%; inhibition [7]: 50.3%; inhibition [8]: 3.5%; inhibition [9]: 0%; inhibition [10]: 2.4%; inhibition [11]: 2.3%

Q: Which results are given for `CNc1cc(Oc2cc(C(=O)Nc3cc(N4CCN(C)CC4)cc(C(F)(F)F)c3)ccc2C)ncn1`?
A: inhibition [12]: 15.3%; inhibition [13]: 5.9%; inhibition [14]: 12.8%

Q: `CCN1CCN(Cc2ccc(NC(=O)c3ccc(C)c(/C=C/c4cnc5[nH]ccc5c4OC)c3)cc2C(F)(F)F)CC1` was tested. Which inhibition [15] did it give?
A: 50.4%

Q: What about the inhibition [16] of the same compound?
A: 76%

Q: And the residual activity [17]?
A: 2%

Q: And the inhibition [18]?
A: 14%

Q: And the residual activity [19]?
A: 40%

Q: What about the inhibition [20] of the same compound?
A: 28%
